Experiments:
HL-60 = assay: In vitro cytotoxic activity against HL60 (TB) cell line; type: functional; settings: Homo sapiens
MCF7 = assay: In vitro anticancer activity against breast MCF-7 cell line; type: functional, Homo sapiens
Summary of the method: (§1)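 Primary screen in a three-cell-line panel of MCF7 (breast), NCI-H460 (lung) and SF-268 (CNS), with each compound tested as one dose at 10⁻⁴ molar.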

SR = assay: In vitro cytotoxic activity against SR cell line; type: functional; settings: Homo sapiens
SF-268 = assay: In vitro anticancer activity against SF-268 (CNS) cell line; type: functional, Homo sapiens; summary of the method: as §1
SNB-19 = assay: In vitro cytotoxic activity against central nervous system (CNS) SNB-19 cell line; type: functional; settings: Homo sapiens
MOLT-4 = assay: In vitro cytotoxic activity against MOLT-4 cell line; settings: Homo sapiens
T47D = assay: In vitro cytotoxic activity against breast T-47D cell line; type: functional; settings: Homo sapiens
CCRF-CEM = assay: In vitro cytotoxic activity against leukemia CCRF-CEM cell line; type: functional; settings: Homo sapiens
NCI-H460 = assay: In vitro anticancer activity against lung NCI-H460 cell line; type: functional, Homo sapiens; summary of the method: as §1

| Structure (SMILES) | GI50 (HL-60) [µM] | Activity (MCF7) [%] | GI50 (SR) [µM] | Activity (SF-268) [%] | GI50 (SNB-19) [µM] | GI50 (MOLT-4) [µM] | GI50 (T47D) [µM] | GI50 (CCRF-CEM) [µM] | Activity (NCI-H460) [%] |
| --- | --- | --- | --- | --- | --- | --- | --- | --- | --- |
| COc1cc2c(cc1OCc1ccccc1)N=C[C@@H]1C/C(=C\C(=O)NCCCN3C(=O)c4cccc5cccc(c45)C3=O)CN1C2=O | 0.091 | 0 | < 0.01 | 1 | 0.08 | 0.055 | 0.034 | 0.062 | 0 |
| COc1cc2c(cc1OCc1ccccc1)N=C[C@@H]1C/C(=C\C(=O)NCCN3C(=O)c4cccc5cccc(c45)C3=O)CN1C2=O | – | 89 | – | 95 | – | – | – | – | 101 |
| COc1cc2c(cc1OCCCN1C(=O)c3cccc4cccc(c34)C1=O)N=C[C@@H]1C/C(=C\C(=O)NCCCN3C(=O)c4cccc5cccc(c45)C3=O)CN1C2=O | – | 86 | – | 97 | – | – | – | – | 102 |

From ChEMBL document CHEMBL1136298, “Synthesis of novel C2 and C2-C8 linked pyrrolo[2,1-c][1,4]benzodiazepine-naphthalimide hybrids as DNA-binding agents” (2003)
